{
  "source": "ChEMBL document CHEMBL4699388",
  "about": "“Antiproliferative activities of tricyclic amides derived from beta-caryophyllene via the Ritter reaction against MDA-MB-231 breast cancer cells” (RSC Med Chem, 2020)",
  "key": {"MDA-MB-231 [1]": {"system": "MDA-MB-231", "assay": "Antiproliferative activity against human MDA-MB-231 cells assessed as reduction in cell viability at 50 uM measured after 48 hrs by MTS assay", "format": "functional, cell-based", "outline": "(§1)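 MDA-MB-231 cells exposed to compounds at 25 and 50 μM for 48 h. Viability is compared with a DMSO-treated control. Mean ± SEM from three separate experiments; significance vs control.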"}, "[2]": {"assay": "Aqueous solubility of the compound", "format": "physicochemical", "conditions": "buffer"}, "MDA-MB-231 [3]": {"system": "MDA-MB-231", "assay": "Antiproliferative activity against human MDA-MB-231 cells assessed as reduction in cell viability at 25 to 50 uM measured after 48 hrs by MTS assay", "format": "functional, cell-based", "conditions": "dose microM 25-50, time 48.0 hrs", "outline": "as §1"}, "MDA-MB-231 [4]": {"system": "MDA-MB-231", "assay": "Antiproliferative activity against human MDA-MB-231 cells assessed as reduction in cell viability measured after 48 hrs by MTS assay", "format": "functional, cell-based", "conditions": "MDA-MB-231, 48 h", "outline": "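Concentration–response in MDA-MB-231 cells across a wide concentration range. The dose–response data are used to calculate IC50 for proliferation (MTS).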"}, "Vero [5]": {"system": "Vero", "assay": "Cytotoxicity against African green monkey Vero cells assessed as reduction in cell viability measured after 72 hrs by resazurin assay", "format": "cell-based", "conditions": "chlorocebus sabaeus"}, "MDA-MB-231 [6]": {"system": "MDA-MB-231", "assay": "Antiproliferative activity against human MDA-MB-231 cells assessed as reduction in cell viability at 5 uM measured after 48 hrs by MTS assay", "format": "functional, cell-based"}, "[7]": {"assay": "Selectivity ratio of cytotoxicity against African green monkey Vero cells assessed as reduction in cell viability measured after 72 hrs by resazurin assay to antiproliferative activity against human MDA-MB-231 cells assessed as reduction in cell viability measured after 48 hrs by MTS assay", "format": "toxicity, cell-based", "conditions": "Vero cells versus MDA-MB-231 cells"}, "MDA-MB-231 [8]": {"system": "MDA-MB-231", "assay": "Cell cycle arrest in human MDA-MB-231 cells assessed as accumulation at G2/M phase at 9 uM measured after 24 hrs by RNaseA/propidium iodide staining based flow cytometry analysis relative to control", "format": "functional", "outline": "(§2)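 MDA-MB-231 cells treated 24 h with 10 μM or 9 μM test agent or DMSO control. Cell cycle distribution is read by flow cytometry and expressed as percentage change from control. Mean ± SEM, three separate experiments; p vs DMSO control.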"}, "MDA-MB-231 [9]": {"system": "MDA-MB-231", "assay": "Cell cycle arrest in human MDA-MB-231 cells assessed as decrease in cell population at G0/G1 phase at 9 uM measured after 24 hrs by RNaseA/propidium iodide staining based flow cytometry analysis", "format": "functional", "outline": "as §2"}, "MDA-MB-231 [10]": {"system": "MDA-MB-231", "assay": "Induction of apoptosis in human MDA-MB-231 cells assessed as healthy cells at 20 uM measured after 48 hrs by annexicV-FITC/propidium iodide staining based flow cytometry analysis (reference value: 87.4 %)", "format": "functional"}, "MDA-MB-231 [11]": {"system": "MDA-MB-231", "assay": "Induction of apoptosis in human MDA-MB-231 cells assessed as early apoptotic cells at 20 uM measured after 48 hrs by annexicV-FITC/propidium iodide staining based flow cytometry analysis (reference value: 5.8 %)", "format": "functional"}, "MDA-MB-231 [12]": {"system": "MDA-MB-231", "assay": "Induction of apoptosis in human MDA-MB-231 cells assessed as late apoptotic cells at 20 uM measured after 48 hrs by annexicV-FITC/propidium iodide staining based flow cytometry analysis (reference value: 4.4 %)", "format": "functional"}, "MDA-MB-231 [13]": {"system": "MDA-MB-231", "assay": "Induction of apoptosis in human MDA-MB-231 cells assessed as necrotic cells at 20 uM measured after 48 hrs by annexicV-FITC/propidium iodide staining based flow cytometry analysis (reference value: 2.4 %)", "format": "functional"}, "MDA-MB-231 [14]": {"system": "MDA-MB-231", "assay": "Induction of apoptotic cell death in human MDA-MB-231 cells at 20 uM measured after 48 hrs by annexicV-FITC/propidium iodide staining based flow cytometry analysis", "format": "functional"}, "Vero [15]": {"system": "Vero", "assay": "Cytotoxicity against African green monkey Vero cells assessed as reduction in cell viability measured at 129 uM after 72 hrs by resazurin assay relative to control", "format": "cell-based", "conditions": "chlorocebus sabaeus"}, "Vero [16]": {"system": "Vero", "assay": "Cytotoxicity against African green monkey Vero cells assessed as reduction in cell viability measured at 168 uM after 72 hrs by resazurin assay relative to control", "format": "cell-based", "conditions": "chlorocebus sabaeus"}, "MDA-MB-231 [17]": {"system": "MDA-MB-231", "assay": "Cell cycle arrest in human MDA-MB-231 cells at 10 uM measured after 24 hrs by RNaseA/propidium iodide staining based flow cytometry analysis", "format": "functional", "outline": "as §2"}},
  "note": "Active and inactive are the calls of the source. No cut-off for these calls is given here.",
  "data": [
    {"compound": "CCCCCN[C@]12CCC[C@](C)(CC[C@@H]3[C@@H]1CC3(C)C)C2", "values": [
      {"measurement": "Activity", "setting": "MDA-MB-231 [1]", "result": "Active"},
      {"measurement": "solubility", "setting": "[2]", "result": "Insoluble"}
    ]},
    {"compound": "CC1(C)C[C@H]2[C@H]1CC[C@@]1(C)CCC[C@]2(NC(=O)CCl)C1", "values": [
      {"measurement": "Activity", "setting": "MDA-MB-231 [3]", "result": "Active"},
      {"measurement": "IC50", "setting": "MDA-MB-231 [4]", "result": 21.4, "unit": "µM"}
    ]},
    {"compound": "CC1(C)C[C@H](NC(=O)CCl)[C@]23CC[C@@H](NC(=O)CCl)[C@@](C)(CC[C@@H]12)C3", "values": [
      {"measurement": "Activity", "setting": "MDA-MB-231 [3]", "result": "Active"},
      {"measurement": "IC50", "setting": "MDA-MB-231 [4]", "result": 8.2, "unit": "µM"},
      {"measurement": "Activity", "setting": "Vero [5]", "result": 129, "unit": "µM"},
      {"measurement": "inhibition", "setting": "MDA-MB-231 [6]", "result": "Active"},
      {"measurement": "selectivity ratio", "setting": "[7]", "result": 25},
      {"measurement": "Activity", "setting": "MDA-MB-231 [8]", "result": 91, "unit": "%"},
      {"measurement": "Activity", "setting": "MDA-MB-231 [9]", "result": "Active"},
      {"measurement": "Activity", "setting": "MDA-MB-231 [10]", "result": 7.6, "unit": "%"},
      {"measurement": "Activity", "setting": "MDA-MB-231 [11]", "result": 13.5, "unit": "%"},
      {"measurement": "Activity", "setting": "MDA-MB-231 [12]", "result": 74.3, "unit": "%"},
      {"measurement": "Activity", "setting": "MDA-MB-231 [13]", "result": 4.6, "unit": "%"},
      {"measurement": "Activity", "setting": "MDA-MB-231 [14]", "result": "Active"},
      {"measurement": "Activity", "setting": "Vero [15]", "result": 88, "unit": "%"}
    ]},
    {"compound": "CCCCN[C@]12CCC[C@](C)(CC[C@@H]3[C@@H]1CC3(C)C)C2", "values": [
      {"measurement": "Activity", "setting": "MDA-MB-231 [3]", "result": "Active"},
      {"measurement": "IC50", "setting": "MDA-MB-231 [4]", "result": 37.3, "unit": "µM"}
    ]},
    {"compound": "CC1(C)C[C@H]2[C@H]1CC[C@@]1(C)CCC[C@]2(N)C1", "values": [
      {"measurement": "Activity", "setting": "MDA-MB-231 [3]", "result": "Active"},
      {"measurement": "IC50", "setting": "MDA-MB-231 [4]", "result": 34.9, "unit": "µM"}
    ]},
    {"compound": "CC1(C)C[C@H](NCc2ccccc2)[C@]23CCC[C@@](C)(CC[C@@H]12)C3", "values": [
      {"measurement": "Activity", "setting": "MDA-MB-231 [3]", "result": "Active"},
      {"measurement": "IC50", "setting": "MDA-MB-231 [4]", "result": 23.6, "unit": "µM"}
    ]},
    {"compound": "CC1(C)C[C@H](NC(=O)CCl)[C@]23CCC[C@@](C)(CC[C@@H]12)C3", "values": [
      {"measurement": "Activity", "setting": "MDA-MB-231 [3]", "result": "Active"},
      {"measurement": "IC50", "setting": "MDA-MB-231 [4]", "result": 9.7, "unit": "µM"},
      {"measurement": "Activity", "setting": "Vero [5]", "result": 168, "unit": "µM"},
      {"measurement": "Activity", "setting": "Vero [16]", "result": 89, "unit": "%"},
      {"measurement": "inhibition", "setting": "MDA-MB-231 [6]", "result": "Active"},
      {"measurement": "selectivity ratio", "setting": "[7]", "result": 33},
      {"measurement": "Activity", "setting": "MDA-MB-231 [17]", "result": "inactive"},
      {"measurement": "Activity", "setting": "MDA-MB-231 [10]", "result": 57.8, "unit": "%"},
      {"measurement": "Activity", "setting": "MDA-MB-231 [11]", "result": 9.9, "unit": "%"},
      {"measurement": "Activity", "setting": "MDA-MB-231 [12]", "result": 13.9, "unit": "%"},
      {"measurement": "Activity", "setting": "MDA-MB-231 [13]", "result": 18.4, "unit": "%"}
    ]},
    {"compound": "CCCCC(=O)N[C@]12CCC[C@](C)(CC[C@@H]3[C@@H]1CC3(C)C)C2", "values": [
      {"measurement": "Activity", "setting": "MDA-MB-231 [3]", "result": "Active"},
      {"measurement": "IC50", "setting": "MDA-MB-231 [4]", "result": 55.3, "unit": "µM"}
    ]},
    {"compound": "CCCN[C@]12CCC[C@](C)(CC[C@@H]3[C@@H]1CC3(C)C)C2", "values": [
      {"measurement": "Activity", "setting": "MDA-MB-231 [3]", "result": "Active"},
      {"measurement": "IC50", "setting": "MDA-MB-231 [4]", "result": 45.9, "unit": "µM"}
    ]}
  ]
}
